Assay results: PMC6435032 (Cancer prevention research (Philadelphia, Pa.), 2018)

Columns and labels:
NQO1 [1] = conditions: Sprague-Dawley rats; cited from earlier work
[2] = tested on: NAD(P)H quinone oxidoreductase (NQO1); assay: NQO1 activity in liver tissue of ACI rats; assay type: in vivo; conditions: EB 1 mg/kg/day sc, 4 days, vs vehicle
[3] = tested on: NAD(P)H quinone oxidoreductase (NQO1); assay: NQO1 activity in mammary gland of ACI rats; assay type: in vivo; conditions: 4 days
In short: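 Female ACI rats (n=6/group) were dosed 4 days: EB 1 mg/kg/day sc, alone or with the test compound at 80 mg/kg/day sc or extracts at 2 g/kg/day by gavage. Sesame oil or corn oil/PEG was the vehicle. Frozen mammary tissue was homogenized; NQO1 activity was read at 610 nm in clear supernatant (30 µg protein). Results are fold induction relative to control; mean ± SEM.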

CYP1A1 [4] = assay: CYP1A1 mRNA expression in mammary tissue, RT-qPCR; assay type: in vivo; conditions: ACI rats, 4 days
In short: (§1)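 Female ACI rats (5 weeks old, acclimated 1 week, phytoestrogen-free AIN-76A diet, n=6/group) received sc EB 1 mg/kg/day, sc test compound 80 mg/kg/day or gavaged extracts 2 g/kg/day for 4 days. Vehicles were sesame oil sc, or 50% corn oil with 50% PEG/H2O by gavage. Rats were killed day 5; mammary mRNA was measured by TaqMan RT-qPCR with ACTB probe; mean ± SEM, ANOVA/Dunnett or t-test.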

CYP1B1 [5] = assay: CYP1B1 mRNA expression in mammary tissue, RT-qPCR; assay type: in vivo; conditions: ACI rats, 4 days
In short: as §1

[6] = tested on: estrogen oxidative metabolism (2-MeOE1); assay: 2-MeOE1 in serum by LC-MS/MS; assay type: in vivo; conditions: ACI rats, 4 days, co-administered with EB 1 mg/kg/day; GG, GI 2 g/kg/day, LicA 80 mg/kg/day
E2/E1 levels = E2/E1 levels in serum by LC-MS/MS; assay type: in vivo; conditions: ACI rats, 4 days, co-administered with EB
CYP1A1 [7] = assay type: cell-based, human; conditions: MCF-10A cells, compound 20 µM, 24 h; for Increase of CYP1A1 expression: relative to control
CYP1B1 [8] = assay type: cell-based, human; conditions: MCF-10A cells, compound 20 µM, 24 h; for Induction of CYP1B1 expression: relative to control
[9] = assay type: in vivo; conditions: ACI rats after GG or GI 2 g/kg/day gavage + EB for 4 days
In short: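 Female ACI rats (n=6/group) got extracts 2 g/kg/day by gavage plus sc EB 1 mg/kg/day for 4 days. Serum, liver and mammary homogenates (70% aqueous methanol, 0.1% formic acid) were spiked with naringenin internal standard and protein-precipitated with ice-cold ACN. Supernatant was dried, taken up in 20% ACN and analysed by UHPLC-MS/MS, negative ESI, SRM. Extracts were run at 10 μg/mL in 50% methanol.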

[10] = LicA metabolites in serum, liver and mammary gland, UHPLC-MS/MS; assay type: in vivo; conditions: ACI rats, sc administration of LicA
In short: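 ACI rats got the test compound sc at 80 mg/kg/day with EB 1 mg/kg/day sc for 4 days and were killed day 5. Serum, and liver or mammary homogenates in 70% aqueous methanol with 0.1% formic acid, were spiked with naringenin. They were precipitated with ice-cold ACN (15 min, 13000 x g, 4 °C), dried under nitrogen and reconstituted in 20% ACN. Metabolites were profiled by UHPLC-MS/MS on C18.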

P450 3A4 [11] = conditions: HepG2 cells; cited from earlier work
XRE-luciferase reporter = conditions: HepG2 cells; cited from earlier work
[12] = tested on: estrogen oxidative metabolism; conditions: MCF-10A cells; cited from earlier work
P450 1A2 = conditions: cited from earlier work
P450 3A4 [13] = conditions: cited from earlier work
CYP1A1 [14] = conditions: female Sprague-Dawley rats; cited from earlier work
NQO1 [15] = conditions: cited from earlier work
NQO1 [16] = conditions: previous in vitro studies; cited from earlier work
NQO1 [17] = conditions: Sprague-Dawley rats; cited from earlier work; remark: listed apart in the source
[18] = with EB, GG, GI 2 g/kg/day, LicA 80 mg/kg/day

O=c1cc(-c2ccc(Br)cc2)oc2ccccc12 [4’bromoflavone]
NQO1 induction in liver tissues (NQO1 [1]): significant NQO1 induction

C[C@]12CC[C@@H]3c4ccc(OC(=O)c5ccccc5)cc4CC[C@H]3[C@@H]1CC[C@@H]2O [EB, estradiol benzoate, reference compound]
Effect of EB alone on NQO1 activity in liver tissue [2]: did not affect the NQO1 activity significantly | Effect of EB on NQO1 activity in the mammary gland ([3]; EB 1 mg/kg/day, vs vehicle): slightly reduced | CYP1A1 expression in mammary tissue, fold lower than the vehicle control group (CYP1A1 [4]; EB 1 mg/kg/day): 3 fold | CYP1B1 expression in mammary tissue, fold lower than the vehicle control group (CYP1B1 [5]; EB 1 mg/kg/day): 5 fold

C=CC(C)(C)c1cc(/C=C/C(=O)c2ccc(O)cc2)c(OC)cc1O [LicA, licochalcone A]
Induction of NQO1 activity in mammary tissue ([3]; co-treatment with EB, GG, GI 2 g/kg/day, LicA 80 mg/kg/day): No induction | Reduction of 2-MeOE1 in serum, of the EB treatment group [6]: ~70% | Effect on E2/E1 levels in serum (E2/E1 levels): only slightly influenced | Upregulation of CYP1A1 in mammary tissue compared to the EB treatment group (CYP1A1 [4]; [18]): no statistical difference | Down-regulation of CYP1B1 expression in mammary tissue compared to the EB treatment group (CYP1B1 [5]; [18]): no statistical difference | CYP1A1 expression, fold lower than basal levels (CYP1A1 [7]): 34 fold | CYP1B1 expression, fold lower than basal levels (CYP1B1 [8]): 10 fold | Presence in liver and mammary tissues (qualitative) [9]: available | GSH conjugate in the liver [10]: major metabolite | GSH conjugate in the serum and mammary tissues [10]: minor metabolite | Main metabolism in serum, liver and mammary tissues [10]: glucuronidation reactions dominated | Sulfation in mammary tissue [10]: not detectable | Sulfation in serum and liver [10]: minor | P450 3A4 gene expression (P450 3A4 [11]): decreased | XRE-luciferase reporter activity (XRE-luciferase reporter): inhibited | Effect on estrogen oxidative metabolism [12]: inhibited | Inhibition of P450 1A2 activity (P450 1A2): moderately inhibited | Inhibition of P450 3A4 activity (P450 3A4 [13]): moderately inhibited

O=C(/C=C/c1ccc(O)cc1)c1ccc(O)cc1O [LigC, isoliquiritigenin]
Increase of CYP1A1 expression (CYP1A1 [7]): 4 fold | Induction of CYP1B1 expression (CYP1B1 [8]): 2.5 fold | Presence in liver and mammary tissues (qualitative) [9]: available | Increase of CYP1A1 levels in mammary tissues (CYP1A1 [14]): 6.84 fold | Induction of NQO1 activity in in vivo models (NQO1 [15]): didn’t induce | Effect on estrogen oxidative metabolism [12]: increase | Inhibition of P450 1A2 activity (P450 1A2): weakly | Inhibition of P450 3A4 activity (P450 3A4 [13]): weakly

O=C1C[C@@H](c2ccc(O)cc2)Oc2cc(O)ccc21 [LigF, liquiritigenin]
Increase of CYP1A1 expression (CYP1A1 [7]): did not affect | Induction of CYP1B1 expression (CYP1B1 [8]): 2 fold | Presence in liver and mammary tissues (qualitative) [9]: available | Effect on NQO1 activity in vitro (NQO1 [16]): no effect | Effect on estrogen oxidative metabolism [12]: no effect

CC1(C)C=Cc2c(ccc3c2OC[C@@H](c2ccc(O)cc2O)C3)O1 [glabridin]
Presence in liver and mammary tissues (qualitative) [9]: not detected | Inhibition of P450 1A2 activity (P450 1A2): weakly | Inhibition of P450 3A4 activity (P450 3A4 [13]): weakly

COc1cc(O)c(CC=C(C)C)c(O)c1C(=O)/C=C/c1ccc(O)cc1 [xanthohumol]
NQO1 induction in the mammary gland (NQO1 [17]): no NQO1 induction | NQO1 induction in liver tissues (NQO1 [1]): significant NQO1 induction
